Reference: ChEMBL document CHEMBL2069303, “Stellettin A induces endoplasmic reticulum stress in murine B16 melanoma cells” (J Nat Prod, 2012)
Converted amounts (≈) assume the structure as drawn. The source made the active and inactive calls. The calls are words filed in the database; no cut-off is given here.

Key:
[1] = test system: B16-F10; assay: Induction of endoplasmic reticulum stress in C57BL/6J mouse B16F10 cells assessed as upregulation of GRP78 level at 0.625 ug/mL after 12 hrs by immunoblot analysis; format: functional, cell-based
Method in brief: (§1)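 Treated B16F10 cells were PBS-washed and lysed in 50 mM Tris-Cl, 150 mM NaCl, 0.2% Triton X-100, aprotinin and PMSF, then spun at 4 °C. Protein was equalised by BCA. Lysates were run on 10% SDS-PAGE, transferred to PVDF, blocked with 2% gelatin and probed with specific primary antibodies (TRP-1 blots: 0–0.625 μg/mL for 24 h).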

[2] = test system: B16-F10; assay: Induction of endoplasmic reticulum stress in C57BL/6J mouse B16F10 cells assessed as immature TRP1 level at 0.6 ug/mL incubated for 12 to 24 hrs measured 1 hr post endoglycosidase H-treatment by immunoblot analysis; format: functional, cell-based
Method in brief: (§2)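 Lysates of treated B16F10 cells were prepared in RIPA buffer. Protein (10 μg) was digested with 100 units endoglycosidase H or peptide N-glycosidase F at 37 °C for 1 h, then immunoblotted for TRP-1 to separate EndoH-sensitive and EndoH-resistant glycoforms.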

[3] = test system: B16-F10; assay: Induction of endoplasmic reticulum stress in C57BL/6J mouse B16F10 cells assessed as deglycosylated TRP1 level at 0.6 ug/mL after 24 hrs by immunoblot analysis; format: functional, cell-based; method in brief: as §1
[4] = test system: HT-29; assay: Selectivity ratio of IC50 for human HT-29 cells to IC50 for mouse B16F10 cells; format: functional
[5] = test system: HaCaT; assay: Selectivity ratio of IC50 for human HaCaT cells to IC50 for mouse B16F10 cells; format: functional
[6] = test system: B16-F10; assay: Induction of endoplasmic reticulum stress in C57BL/6J mouse B16F10 cells assessed as immature TRP1 level at 0.6 ug/mL after 24 hrs by immunoblot analysis; format: functional, cell-based; method in brief: as §1
[7] = test system: B16-F10; assay: Induction of apoptosis in C57BL/6J mouse B16F10 cells assessed as Bcl2 activation at 0.6 ug/mL up to 48 hrs by immunoblot analysis; format: functional, cell-based
[8] = test system: HaCaT; assay: Selectivity ratio of IC50 for human HaCaT cells to IC50 for mouse TM3 cells; format: functional
[9] = test system: B16-F10; assay: Cytotoxicity against C57BL/6J mouse B16F10 cells after 48 hrs by SRB assay; format: functional, cell-based; details: B16-F10, 48 h
Method in brief: (§3)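 B16F10 and TM3 cells in 96-well plates were exposed to serial dilutions (0.08–5 μg/mL) for 24 or 48 h. Proteins were fixed with 50% TCA, stained with 0.4% SRB in 1% acetic acid, rinsed with 1% acetic acid, and the dye was dissolved in 10 mM Tris base (pH 10.5). Absorbance was read at 570 nm. Triplicates in at least three separate experiments; IC50 from concentration–response.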

[10] = Cytotoxicity against mouse TM3 cells after 48 hrs by SRB assay; format: functional, cell-based; details: TM3, 48 h; method in brief: as §3
[11] = test system: B16-F10; assay: Induction of endoplasmic reticulum stress in C57BL/6J mouse B16F10 cells assessed as upregulation of HSC70 level at 0.625 ug/mL after 24 hrs by immunoblot analysis; format: functional, cell-based; method in brief: as §1
[12] = test system: B16-F10; assay: Induction of endoplasmic reticulum stress in C57BL/6J mouse B16F10 cells assessed as upregulation of GRP78 level after 24 hrs by immunofluorescence staining method; format: functional, cell-based
Method in brief: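 B16F10 cells (20 000/mL) on gelatinized coverslips were treated with 0, 0.31, 0.625, 1.25 or 2.5 μg/mL for 24 h. Fixed in 4% paraformaldehyde and immunostained for GRP78, with Alexa-594-conjugated secondary IgG. DAPI counterstain; confocal imaging.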

[13] = test system: HT-29; assay: Selectivity ratio of IC50 for human HT-29 cells to IC50 for mouse TM3 cells; format: functional
[14] = Selectivity ratio of IC50 for mouse Melan-a cells to IC50 for mouse TM3 cells; format: functional
[15] = test system: B16-F10; assay: Decrease in TRP1 level in C57BL/6J mouse B16F10 cells assessed as depigmentation after 48 hrs; format: functional, cell-based
[16] = test system: B16-F10; assay: Selectivity ratio of IC50 for mouse Melan-a cells to IC50 for mouse B16F10 cells; format: functional
[17] = test system: B16-F10; assay: Cytotoxicity against C57BL/6J mouse B16F10 cells assessed as cell viability after 24 hrs by SRB assay relative to control; format: functional
Method in brief: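 B16F10 cells (20 000/0.1 mL) were given serial concentrations (0.08–5 μg/mL) for 24 h. SRB read-out: TCA fixation, 0.4% SRB staining, acetic acid rinses, solubilisation in 10 mM Tris (pH 10.5), absorbance at 570 nm. Viability expressed relative to untreated control; triplicates in at least three experiments.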

[18] = test system: B16-F10; assay: Cytotoxicity against C57BL/6J mouse B16F10 cells after 24 hrs by SRB assay; format: functional, cell-based; details: B16-F10, 24 h; method in brief: as §3
[19] = test system: B16-F10; assay: Induction of endoplasmic reticulum stress in C57BL/6J mouse B16F10 cells assessed as upregulation of HSC70 level at 0.625 ug/mL after 12 hrs by immunoblot analysis; format: functional, cell-based; method in brief: as §1
[20] = test system: B16-F10; assay: Induction of endoplasmic reticulum stress in C57BL/6J mouse B16F10 cells assessed as upregulation of GRP78 level at 0.625 ug/mL after 24 hrs by immunoblot analysis; format: functional, cell-based; method in brief: as §1
[21] = test system: B16-F10; assay: Induction of endoplasmic reticulum stress in C57BL/6J mouse B16F10 cells assessed as abnormally glycosylated TRP1 level at 0.6 ug/mL incubated for 12 hrs measured 1 hr post peptide N-glycosidase F-treatment by immunoblot analysis; format: functional, cell-based; method in brief: as §2
[22] = test system: B16-F10; assay: Induction of autophagy in C57BL/6J mouse B16F10 cells assessed as LC32 accumulation at 0.6 ug/mL by immunoblot analysis; format: functional, cell-based; method in brief: as §1
[23] = test system: B16-F10; assay: Induction of autophagy in C57BL/6J mouse B16F10 cells assessed as LC3-TYR colocalization at 0.625 to 2.5 ug/mL after 24 hrs by fluorescence microscopy; format: functional, cell-based
Method in brief: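 B16F10 cells on sterile coverslips were exposed to 0, 0.625, 1.25 or 2.5 μg/mL for 24 h, PBS-washed and paraformaldehyde-fixed. They were co-stained with anti-tyrosinase and anti-LC3, then AlexaFluor-488/594 secondary IgG. DAPI counterstain. Confocal microscopy used to score yellow overlap.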

Compound: C\C(=C/C=C/C(C)=C1/C(=O)C[C@H]2[C@@]3(C)CCC(=O)C(C)(C)[C@@H]3CC[C@]12C)c1ccc(C)c(=O)o1 [STELLETIN A]
- Activity [1]: Active
- Activity [2]: Active
- Activity [3]: Active
- Ratio IC50 [4]: 10
- Ratio IC50 [5]: 10
- Activity [6]: Active
- Activity [7]: inactive
- Ratio IC50 [8]: 10
- IC50 [9]: 0.15 µg/mL (≈ 0.324 µM)
- IC50 [10]: 0.8 µg/mL (≈ 1.73 µM)
- Activity [11]: inactive
- Activity [12]: Dose-dependent effect
- Ratio IC50 [13]: 10
- Ratio IC50 [14]: 10
- Activity [15]: Active
- Ratio IC50 [16]: 10
- Activity [17]: 70%
- IC50 [18]: 2 µg/mL (≈ 4.32 µM)
- Activity [19]: Active
- Activity [20]: inactive
- Activity [21]: Active
- Activity [22]: Active
- Activity [23]: Active
